Screens (PubChem BioAssay)
V-ATPase pHluor: regulators of yeast V-ATPase proton pumping, primary screen, pHLuorin cytosolic pH fluorescence; S. cerevisiae; response, % at 10 µM; 350,000 compounds, 0.37% hits; in the data active = response mostly above about 7.3%, no sharp cut-off; inactive = mostly below about 5.4%; also: actives read high
TbMetRS inhib: T. brucei MetRS inhibitors, primary screen, biochemical, luminescence. methionyl-tRNA synthetase (Trypanosoma brucei brucei). 360,000 compounds, 0.4% hits. purified T. brucei MetRS, ATP depletion, Kinase-Glo luminescence. inhibition, % at 11.9 µM;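 active = inhibition above a per-plate cutoff of the control wells' mean inhibition plus 3 SD, cut at about 5.5% in these data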
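Test system – parasite MetRS enzyme · Reagent – substrates ATP, L-methionine and bulk Escherichia coli tRNA · Doses – 11.9 µM compound single dose, 0.9% DMSO · Times – 15 min enzyme-compound preincubation, 2 h reaction, 10 min detection, 25 °C · Signal – Kinase-Glo luminescence, ATP depletion format · Controls – DMSO-only wells as low control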
UPR XBP1 act: activators of adaptive XBP1 UPR arm, primary screen, cell-based, CHO-XBP1 luciferase reporter, luminescence, uHTS. IRE1-XBP1 UPR activation; percent of tunicamycin response, DMSO as zero. AID 463104, 2010. 330,000 compounds, 0.33% hits. activation, % at 20 µM;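 active = versus positive control, 20 µM dose yields 30% or more activation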
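incubation = overnight seeding at 37 °C, 6 h compound treatment at 37 °C | assay system = CHO-XBP1 cells stably carrying IRE1-XBP1-driven luciferase reporter | input = 1000 cells per well | detection = luciferase luminescence | dosing = single point, 20 µM final compound, 1% DMSO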
UPR CHOP act: activators of apoptotic CHOP UPR arm, primary screen, cell-based, CHO-CHOP luciferase reporter, luminescence, uHTS | UPR activation; percent of tunicamycin response over DMSO baseline | activation, % at 10 µM | 330,000 compounds, 0.34% hits | AID 449763, 2010;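 active = at 10 µM dose, activation of 40% or more, normalized to positive control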
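Test system: CHO-CHOP cells, stable luciferase reporter of PERK-eIF2a-CHOP signalling | Quantity: 500 CHO-CHOP cells per well | Buffer or medium: F12 plus 10% serum | Compound dosing: 10 µM single point, 0.5% DMSO | Schedule: 6 h compound treatment, 37 °C | Signal: Luciferase luminescence | Control set: Tunicamycin high control, DMSO low control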
CHOP inhibitor: inhibitors of CHOP promoter induction, primary screen, cell-based, unfolded protein response, luciferase reporter. CHO-K1 CHOP-promoter luciferase, tunicamycin-induced, 15-18 h. inhibition, % at 10 µM. 220,000 compounds, 3.8% hits;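 active = compounds that reduced the stress-induced luciferase reporter signal by more than about 70% of percent inhibition, limit read from the data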
UPR XBP1 confirm: IRE1-XBP1 UPR arm activators, confirmation, cell-based, CHO-XBP1 luciferase reporter, luminescence, single concentration; activation, % at 20 µM; shares compounds with UPR XBP1 act; 1,000 compounds, 63% hits; AID 485299, 2010;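 active = reporter signal at least 30% of the positive control's activation in two or more of four replicate wells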
A number is an active result; - = inactive; . = no result given. The entries come from a sample that favours hits as a whole.

SMILES	V-ATPase pHluor	TbMetRS inhib	UPR XBP1 act	UPR CHOP act	CHOP inhibitor	UPR XBP1 confirm
O=[N+]([O-])c1ccccc1/C=C/C=N/n1c(-c2cc(-c3ccccc3)n[nH]2)n[nH]c1=S	-	-	39	-	-	-
COc1ccc(NC(=O)COC(=O)CCNC(=O)c2ccco2)cc1Cl	-	-	-	-	.	.
CC(C)(C)c1cc(-c2nc(N)nc(N)n2)c(O)c(C(C)(C)C)c1	-	-	58.1	-	.	30.1
COc1ccc(CCNC(=O)c2cc3c(=O)n4ccccc4nc3n(Cc3ccco3)c2=N)cc1OC	-	-	43	-	.	-
CC1CCN(Cc2c(C(=O)N/N=C/c3ccc(C(F)(F)F)cc3)nnn2-c2nonc2N)CC1	-	-	30	-	.	40
CC(C)CNc1nnnc2c1sc1nc(N3CCOCC3)c3c(c12)CCCC3	-	-	55	-	-	-
CCOC(=O)CC(=O)CSc1nc(-c2ccc3c(c2)OCO3)cc(C(F)(F)F)c1C#N	-	-	38	-	-	-
O=C(CCNS(=O)(=O)c1ccccc1F)N1CCN(C/C=C/c2ccccc2)CC1	-	-	-	-	.	.
Clc1ccc2c(c1)C(N1CCNCC1)Cc1ccccc1S2 (stereo not drawn)	-	-	63	-	79	72
O=C1NC[C@H](Cc2ccccc2)N(C[C@H]2CCCN2C[C@H](Cc2ccccc2)N2C[C@H](Cc3ccc(O)cc3)N(CCc3ccccc3)C(=O)C2=O)C1=O	-	-	.	.	.	.
CCN(CC)S(=O)(=O)c1ccc2c(c1)C(=NO)c1cc(S(=O)(=O)N(CC)CC)ccc1-2	-	-	52	-	-	79
C[C@H]1[C@H](C)CC[C@]2(C(=O)O)CC[C@]3(C)C(=CC[C@@H]4[C@@]5(C)CC[C@H](O)C(C)(C)[C@@H]5CC[C@]43C)[C@H]12	-	-	39.0	-	72.5	-
CC(=O)NNC(=S)NC(=O)c1ccccc1	-	-	-	-	-	.
CCOc1ccc(OCC(=O)N(CCC2=CCCCC2)c2c(N)n(Cc3ccccc3)c(=O)[nH]c2=O)cc1	-	-	31	-	.	-
COc1ccc2[nH]c3nc(SC(C)C)nnc3c2c1	-	-	-	-	-	.
COc1ccc(OC)c(-c2nnc3n2N=C(c2ccc(OC)c(OC)c2)CS3)c1	-	-	37	-	.	42
COc1ccc2nc(NC(=O)c3cccc(-c4cc5ccccc5oc4=O)c3)sc2c1	-	-	78	-	105	55
Nc1nc(-c2cc(O)ccc2[N+](=O)[O-])cc(-c2ccccc2)c1[N+](=O)[O-]	-	-	311	-	.	214
CCN(CC)S(=O)(=O)c1ccc(Cl)c(NC(=O)COc2ccc(OC)cc2)c1	-	-	-	-	-	.
CN(C)CCNC(=O)c1coc(=O)c(Br)c1	-	-	-	-	-	.
O=C1C2C(C(=O)N1/N=C/c1ccc([N+](=O)[O-])o1)C1C=CC2C12CC2 (stereo not drawn)	-	-	-	-	-	.
CCc1ccc(NC(=O)Cn2cnc([N+](=O)[O-])c2)cc1	-	-	-	-	.	.
O=C(Nc1ccc(O)c2c(=O)cc(-c3cccc(Cl)c3)oc12)c1cccc(Cl)c1	-	-	73	-	-	70
COc1ccccc1-c1c(-c2ccc(OCC(=O)NN)cc2O)n[nH]c1C(F)(F)F	-	-	-	-	-	.
COc1ccc([C@H]2N[C@]3(CCCN(Cc4ccc(Cl)cc4)C3=O)[C@H]3C(=O)N(Cc4ccccc4)C(=O)[C@@H]23)cc1	-	-	.	.	.	.
SMILES	V-ATPase pHluor	TbMetRS inhib	UPR XBP1 act	UPR CHOP act	CHOP inhibitor	UPR XBP1 confirm
CN1C(=O)/C(=N\OC(=O)c2cccc3ccccc23)c2ccccc21	-	-	43	-	95	-
Fc1ccccc1COc1ccc(Br)cc1CNCC1CCCO1 (stereo not drawn)	-	-	-	-	-	.
COc1ccc(Cn2c(=O)c3c(nc(NCCO)n3C)n(C)c2=O)cc1	-	-	-	-	-	.
COc1cc2c(cc1NC(=S)NC(=O)/C=C/c1ccco1)oc1ccccc12	-	-	52	-	-	77
Cc1ccc(NC(=S)NCc2cccs2)cc1	-	-	-	-	-	.
O=C1CCC2(CCCC2)c2ccccc21	-	-	.	.	.	.
COc1ccc(/C=N/Nc2cc(C)nc3ccc(Br)cc23)cc1	-	-	32	-	.	36
COc1ccc2nc(C)cc(SCC(=O)N/N=C/c3cccc4ccccc34)c2c1	-	-	80	-	-	126
